According to ChEMBL document CHEMBL4627406, “Amino Acids Bearing Aromatic or Heteroaromatic Substituents as a New Class of Ligands for the Lysosomal Sialic Acid Transporter Sialin” (J Med Chem, 2020):

Assays:
[1] = Lipophilicity, log Pof the compound; type: physicochemical; conditions: octanol/water
[2] = target: T1, Sialin (Homo sapiens, UniProt Q9NRA2); experiment: Inhibition of human recombinant-Sialin expressed in HEK293 cells assessed as reduction in [3H]Neu5Ac uptake at 30 to 300 uM incubated for 15 mins by liquid scintillation counting method; type: cell-based
T1 sequence (Q9NRA2 whole entry): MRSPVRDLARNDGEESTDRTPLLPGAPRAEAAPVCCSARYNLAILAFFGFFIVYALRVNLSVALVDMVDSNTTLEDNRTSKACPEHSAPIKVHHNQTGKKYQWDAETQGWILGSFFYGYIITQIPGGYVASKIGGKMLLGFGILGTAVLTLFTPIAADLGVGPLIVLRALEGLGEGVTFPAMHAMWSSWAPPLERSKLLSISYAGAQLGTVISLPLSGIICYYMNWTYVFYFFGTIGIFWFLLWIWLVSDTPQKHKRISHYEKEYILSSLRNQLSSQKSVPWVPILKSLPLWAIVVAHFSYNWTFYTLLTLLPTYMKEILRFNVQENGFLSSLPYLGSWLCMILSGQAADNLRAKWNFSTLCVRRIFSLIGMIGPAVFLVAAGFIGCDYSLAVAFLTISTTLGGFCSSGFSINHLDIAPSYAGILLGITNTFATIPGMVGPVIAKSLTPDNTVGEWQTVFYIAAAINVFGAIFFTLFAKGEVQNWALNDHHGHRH
Procedure, shortened: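 HEK293 cells expressing EGFP-human sialin L22G/L23G (sorting mutant at the plasma membrane), assayed 2 days after lipofection. Uptake of [3H]Neu5Ac (12.5 nM) over 15 min at room temperature in MES-Na+ pH 5.0 with inhibitor added together with tracer. Cells washed twice ice-cold, radioactivity counted by liquid scintillation. Dose-response run in triplicate, two to three independent experiments.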

[3] = target: T1, Sialin; experiment: Non-competitive inhibition of human recombinant-Sialin expressed in HEK293 cells assessed as reduction in [3H]Neu5Ac uptake incubated for 15 mins by liquid scintillation counting method; type: cell-based

logP [1]	IC50 [2] [µM]	Ki [3] [µM]	Ki [2] [µM]	SMILES
3.91	2.4 to 2.9	7.8	–	O=C(N[C@@H](CSCc1cc(=O)oc2cc(O)ccc12)C(=O)O)OCC1c2ccccc2-c2ccccc21
2.29	–	–	20	CC(C)C[C@H](NC(=O)N1CCCCCC1)C(=O)N[C@H](Cc1cn(C)c2ccccc12)C(=O)N[C@H](Cc1ccccn1)C(=O)O
4.1	23.3 to 24	10.2	–	CC(C)C[C@H](NC(=O)OCC1c2ccccc2-c2ccccc21)C(=O)O
